Measured values taken from ChEMBL document CHEMBL4251709, “Synthesis, Biological Investigation, and Structural Revision of Sielboldianin A” (J Nat Prod, 2018).

How the values were obtained:
HepG2 [1] = test: Antioxidant activity in human HepG2 cells assessed as inhibition of cumene hydroperoxide-mediated lipid peroxidation incubated for 60 mins followed by cumOOH addition for 60 mins measured for 60 mins by C11-BODIPY probe based fluorescence assay; assay type: functional, cell-based; details: HepG2, 1 h
Summary of the method: (§1)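 HepG2 cells grown in MEM Earle's with gentamycin, L-alanyl-L-glutamine, nonessential amino acids, sodium pyruvate and 10% FBS at 37 °C, 5% CO2. 80 000 cells per well were seeded 24 h ahead, ~50% confluent at testing. Sesquiterpenoids were dissolved in DMSO, giving 1% DMSO final in all wells including controls. IC50 from dose–response Hill-slope fit, three experiments, mean ± SD.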

K562 = test: Cytotoxicity against human K562 cells assessed as inhibition of cell growth after 5 days by MTT assay; assay type: cell-based; details: K562, 120 h
Summary of the method: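 K562 cells kept in antibiotic-free RPMI with 2-mercaptoethanol (2 μM), L-glutamine (2 mM) and 10% FCS. 100 μL of cells at 40 000 cells/mL were mixed with 100 μL of serially diluted compound (DMSO stock) in medium, with a drug-free control. Incubation 5 days, 37 °C, 5% CO2. MTT (3 mg/mL) for 3 h, formazan taken up in DMSO, read at 540 and 690 nm. IC50 as % of control growth, three experiments.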

HepG2 [2] = test: Antioxidant activity in human HepG2 cells assessed as inhibition of ABAP-induced peroxyl radical generation incubated for 60 mins measured for 60 mins by DCFH-DA probe based fluorescence assay; assay type: functional, cell-based; details: HepG2, 1 h; summary of the method: as §1

| SMILES | IC50 (HepG2 [1]) [µM] | IC50 (K562) [µM] | IC50 (HepG2 [2]) [µM] |
| --- | --- | --- | --- |
| CC(C)=CCC[C@](C)(O)c1ccc(C)cc1 | > 100 | > 50 | > 100 |
| Cc1ccc([C@]2(C)CC[C@@H](C(C)(C)O)O2)cc1O | 31 | > 50 | 18 |
| Cc1ccc([C@]2(C)CC[C@@H](C(C)(C)O)O2)cc1 | > 100 | > 50 | > 100 |
| O=c1c(O)c(-c2ccc(O)c(O)c2)oc2cc(O)cc(O)c12 [QUERCETIN] | 12 | 2.5 | 65 |
